Test [1] can be described thus: Inhibition of human erythrocyte calpain using Suc-Leu-Tyr-AMC substrate after 30 mins by spectrofluorimetry. The gist of the method: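 Human erythrocyte calpain I, 34 nM stock added to start, with Suc-Leu-Tyr-AMC, NaCl and CaCl2 in 50 mM Tris–HCl pH 7.5, 1 mM DTT; DMSO ≤1% final. After 30 min at rt, AMC fluorescence read (ex 380/em 460 nm) against calpain-free blank. IC50 from percent inhibition across concentrations; means ± SD, three independent experiments.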

Test [2] deals with Radical scavenging activity. In words: Antioxidant activity assessed as DPPH free radical scavenging activity after 30 mins. The class given is functional. The procedure, abridged: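 Test samples in ethanol mixed with 100 µM ethanolic DPPH, incubated 37 °C for 30 min; absorbance read at 515 nm. Percent inhibition taken against ethanol-treated controls; IC50 is the concentration scavenging 50% of DPPH radicals. Means ± SD of three independent experiments.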

In another test the test system is Liver. The experiment in a line: Antioxidant activity in rat liver homogenates assessed as inhibition of iron-ascorbic acid mix-induced lipid peroxidation after 30 mins by TBARS assay. It counts as functional, tissue-based. To be noted: 0.5 h. The gist of the method:
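Rat liver homogenate (11 mg protein/ml, Bradford vs BSA) incubated with 10 µM […], 0.4 mM ascorbic acid and graded compound concentrations in 50 mM Tris–HCl pH 7.5, 37 °C for 30 min. Stopped with TBA–TCA reagent containing HCl and BHT, heated 95 °C 30 min, centrifuged, supernatant A535 read. IC50 from three independent experiments, means ± SD.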

Turning to `COc1cc2oc(C(=O)N[C@@H](Cc3ccccc3)C(=O)C(N)=O)c(C)c(=O)c2cc1OC`, in test [1], the IC50 turned out to be 90 nM.
`COc1cc2oc(C(=O)N[C@@H](Cc3ccccc3)C(=O)C(=O)NCc3ccccc3)c(C)c(=O)c2cc1OC` had an IC50 in test [1] of 190 nM.
Consider `COc1ccc(CCNC(=O)C(=O)[C@H](Cc2ccccc2)NC(=O)c2oc3cc(OC)c(OC)cc3c(=O)c2C)cc1`, for which, in test [1], the IC50 is 270 nM.
With `COc1ccc2c(=O)c(C)c(C(=O)N[C@@H](Cc3ccccc3)C(=O)C(N)=O)oc2c1`, in test [1], the IC50 was 120 nM.
As to `COc1ccc2c(=O)c(C)c(C(=O)N[C@@H](Cc3ccccc3)C(=O)C(=O)NCc3ccccc3)oc2c1`, inhibition in test [1] was half-maximal at 430 nM (IC50).
`COc1ccc(CCNC(=O)C(=O)[C@H](Cc2ccccc2)NC(=O)c2oc3cc(OC)ccc3c(=O)c2C)cc1`: the IC50 in test [1] was 230 nM.
In test [1], `COc1cc2oc(C(=O)N[C@@H](Cc3ccccc3)C(=O)C(=O)NCc3ccccc3)c(C)c(=O)c2cc1O` yielded an IC50 of 110 nM.
On to `COc1ccc(CCNC(=O)C(=O)[C@H](Cc2ccccc2)NC(=O)c2oc3cc(OC)c(O)cc3c(=O)c2C)cc1`, for which the IC50 in test [1] was determined as 100 nM.
On to `Cc1c(C(=O)N[C@@H](Cc2ccccc2)C(=O)C(=O)NCc2ccccc2)oc2cc(O)c(O)cc2c1=O`, for which the IC50 in test [1] came out at 280 nM; in test [2], 26500 nM; in the test on Liver it was 48700 nM.
On to `COc1ccc(CCNC(=O)C(=O)[C@H](Cc2ccccc2)NC(=O)c2oc3cc(O)c(O)cc3c(=O)c2C)cc1`, for which the IC50 in test [1] stood at 1290 nM; in test [2] it was 41400 nM; in the test with Liver, 52500 nM.
As for `Cc1c(C(=O)N[C@@H](Cc2ccccc2)C(=O)C(=O)NCc2ccccc2)oc2cc(O)ccc2c1=O`, in test [1], the IC50 is 130 nM.
Same read-out and setting: as for `COc1ccc(CCNC(=O)C(=O)[C@H](Cc2ccccc2)NC(=O)c2oc3cc(O)ccc3c(=O)c2C)cc1`, the figure is 90 nM.
As to `Cc1c(C(=O)N[C@@H](Cc2ccccc2)C(=O)C(N)=O)oc2ccccc2c1=O`, the IC50 in test [1] was 70 nM; in test [2] it was over 100000 nM; in the test with Liver, over 100000 nM.
`O=C1O[C@H]([C@@H](O)CO)C(O)=C1O` [ASCORBIC ACID]: the IC50 was 30800 nM in test [2] and over 100000 nM with Liver.

Usually IC50 stands for the concentration that gives 50% inhibition.

The values above are taken from ChEMBL document CHEMBL1777677, “Synthesis of chromone carboxamide derivatives with antioxidative and calpain inhibitory properties” (Eur J Med Chem, 2011).
